The results in this text go back to PubChem BioAssay.

Structures are written as SMILES. Calls of active or inactive are those of the source.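 The calls were made as follows, unless noted: active = GFP response above 150% of the DMSO level; inconclusive = fewer than 70 events counted for a yeast strain; inactive = the rest.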

Experiment [1] in a line: RPL19A-GFP modulators, yeast TOR pathway, confirmation, cell-based, S. cerevisiae, flow cytometry, cherry picks, mother/daughter gates (AID 2270;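 active = GFP response below 50% of the DMSO control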). The settings on record: S. cerevisiae RPL19A-GFP strain, 3 h, at 10 µM, stronger effect = lower value, 100 = same GFP as DMSO wells. (A flow cytometer gives signals particle by particle.)
A short description of experiment [2]: LAP4-GFP expression modulators in yeast, confirmation, cell-based, cherry picks, flow cytometry, mother/daughter gates (AID 2271;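 active = GFP response above 150% of the DMSO control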;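 also: ratio of sample to DMSO plate mean so 100% equals DMSO level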). The settings on record: S. cerevisiae LAP4-GFP strain, 3 h, at 10 µM, stronger effect = higher value, 100 means same as DMSO control. In short, it runs like this: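 System: Alexa 633-stained baker's yeast GFP-fusion strain / Medium: synthetic complete (SC) yeast growth medium / Doses: compound at 10 µM, single point / Times: 3 h treatment at 30 °C with rotation / Detection: HT flow cytometry, GFP fluorescence channel / Benchmarks: DMSO-only negative wells, rapamycin 400 ng/mL positive wells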

The nature of experiment [3]: modulators of MEP2-GFP levels in yeast, confirmation, S. cerevisiae, flow cytometry GFP, cherry picks (AID 2272;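 active = GFP response above 150% of the DMSO control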;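 also: ratio of well signal to plate DMSO mean so 100% equals DMSO level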). The settings on record: S. cerevisiae MEP2-GFP strain, 3 h, at 10 µM, stronger effect = higher value.
Experiment [4] in a line: AGP1-GFP expression modulators, hit retest, confirmation, cell-based, flow cytometry, S. cerevisiae, cherry picks (AID 2273).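 Also: median GFP channel fluorescence over the whole cell population gate.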 The settings on record: S. cerevisiae AGP1-GFP strain, 3 h, at 10 µM.
Experiment [5] can be described thus: modulators of CIT2-GFP expression in yeast, confirmation, S. cerevisiae, GFP fusion, cherry picks, mother/daughter gates (AID 2274). The settings on record: S. cerevisiae CIT2-GFP strain, flow cytometry, 3 h, at 10 µM, stronger effect = higher value.
The mark [6] stands for this setting: measured here: daughter cell gate.
Setting [7] is: measured here: mother cell gate.
Where [8] appears, read: measured here: daughter cell gate response.
Setting [9] is: measured here: mother cell gate response.

`CCC(=O)c1ccc(N2CCN(C(=O)c3ccc(Br)cc3)CC2)c(F)c1`: the GFP response vs DMSO in experiment [1] was 97.6% (inactive); in experiment [1] (setting [6]), 97.6%; in experiment [1] (setting [7]), 94.4%; in experiment [3], 101% (inactive). Also, the GFP response relative to DMSO was 115% (inactive) in experiment [2], 117% in experiment [2] (setting [8]) and 112% in experiment [2] (setting [9]). In addition, the GFP response, % of DMSO in experiment [4] is 96.1% (inactive); in experiment [5], 95.9% (inactive); in experiment [5] (setting [6]) it was 97.4%; in experiment [5] (setting [7]), 93.2%.
Consider `Fc1ccc(/C=N/Nc2nc(-c3cccnc3)nc3ccccc23)cc1`, for which the GFP response vs DMSO in experiment [1] is 94.5% (inactive); in experiment [1] (setting [6]) it was 92.5%; in experiment [1] (setting [7]), 95%; in experiment [3], 102% (inactive). Also, the GFP response relative to DMSO in experiment [2] was 107% (inactive); in experiment [2] (setting [8]), 105%; in experiment [2] (setting [9]) it was 111%. Further, the GFP response, % of DMSO in experiment [4] is 94.6% (inactive); in experiment [5] it was 93.9% (inactive); in experiment [5] (setting [6]), 96.5%; in experiment [5] (setting [7]), 91.2%.
As to `O=C(/C=C/c1c(F)cccc1Cl)c1ccc(O)cc1`, the GFP response vs DMSO in experiment [1] is 94.3% (inactive); in experiment [1] (setting [6]), 94%; in experiment [1] (setting [7]), 94.6%; in experiment [3] it was 105% (inactive). For the same compound, the GFP response relative to DMSO in experiment [2] was 144% (inactive); in experiment [2] (setting [8]) it was 137%; in experiment [2] (setting [9]), 152%. The GFP response, % of DMSO in experiment [4] is 105% (inactive); in experiment [5] it was 94.7% (inactive); in experiment [5] (setting [6]) it was 93.7%; in experiment [5] (setting [7]) it was 93.7%.
Regarding `O=C1c2cccc3c([N+](=O)[O-])ccc(c23)C(=O)N1CCc1ccccn1`, the GFP response vs DMSO in experiment [1] was 103% (inactive); in experiment [1] (setting [6]) it was 104%; in experiment [1] (setting [7]), 99.2%; in experiment [3], 286% (active). In addition, the GFP response relative to DMSO in experiment [2] was 164% (active); in experiment [2] (setting [8]), 157%; in experiment [2] (setting [9]) it was 156%. The GFP response, % of DMSO in experiment [4] was 120% (inactive); in experiment [5] it was 158% (active); in experiment [5] (setting [6]) it was 156%; in experiment [5] (setting [7]), 144%.
`Oc1cccc(/C=N/c2c(-c3ccco3)nc3ccccn23)c1`: the GFP response vs DMSO in experiment [1] was 96.6% (inactive); in experiment [1] (setting [6]), 96.2%; in experiment [1] (setting [7]), 96.9%; in experiment [3], 97.5% (inactive). Moreover, the GFP response relative to DMSO in experiment [2] was 96.5% (inactive); in experiment [2] (setting [8]), 97.9%; in experiment [2] (setting [9]), 94.6%. Besides, the GFP response, % of DMSO in experiment [4] is 97.1% (inactive); in experiment [5], 96.4% (inactive); in experiment [5] (setting [6]), 98.3%; in experiment [5] (setting [7]) it was 94.5%.
For `COc1ccc(NC(=O)COC(=O)c2ccco2)c([N+](=O)[O-])c1`, the GFP response vs DMSO is 99.5% (inactive) in experiment [1], 98.5% in experiment [1] (setting [6]), 96.7% in experiment [1] (setting [7]) and 108% (inactive) in experiment [3]. For the same compound, the GFP response relative to DMSO is 103% (inactive) in experiment [2], 99.3% in experiment [2] (setting [8]) and 102% in experiment [2] (setting [9]). For the same compound, the GFP response, % of DMSO in experiment [4] was 98.9% (inactive); in experiment [5] it was 99.3% (inactive); in experiment [5] (setting [6]) it was 92.7%; in experiment [5] (setting [7]), 98%.
On to `O=S(=O)(/N=C(/Nc1ccc(F)cc1F)c1ccc(Cl)cc1)c1ccccc1`, for which the GFP response vs DMSO in experiment [1] is 101% (inactive); in experiment [1] (setting [6]) it was 101%; in experiment [1] (setting [7]), 103%; in experiment [3] it was 102% (inactive). Moreover, the GFP response relative to DMSO in experiment [2] is 96.5% (inactive); in experiment [2] (setting [8]), 96.5%; in experiment [2] (setting [9]), 96.5%. The GFP response, % of DMSO in experiment [4] is 96.9% (inactive); in experiment [5] it was 96.4% (inactive); in experiment [5] (setting [6]), 98.3%; in experiment [5] (setting [7]), 95.6%.
As for `CS(=O)(=O)c1nc(-c2ccccc2)cc(C(F)(F)F)n1`, the GFP response vs DMSO in experiment [1] was 102% (inactive); in experiment [1] (setting [6]), 105%; in experiment [1] (setting [7]), 95.9%; in experiment [3] it was 146% (inactive). The GFP response relative to DMSO in experiment [2] is 192% (active); in experiment [2] (setting [8]) it was 179%; in experiment [2] (setting [9]), 189%. The GFP response, % of DMSO in experiment [4] is 102% (inactive); in experiment [5], 95.2% (inactive); in experiment [5] (setting [6]), 101%; in experiment [5] (setting [7]), 86.9%.
As for `N/C(=N\OC(=O)c1cc(Br)ccc1Cl)c1ccccn1`, the GFP response vs DMSO in experiment [1] is 101% (inactive); in experiment [1] (setting [6]), 98.7%; in experiment [1] (setting [7]) it was 97.7%; in experiment [3], 110% (inactive). In addition, the GFP response relative to DMSO in experiment [2] was 133% (inactive); in experiment [2] (setting [8]) it was 125%; in experiment [2] (setting [9]) it was 135%. Moreover, the GFP response, % of DMSO is 93.2% (inactive) in experiment [4], 112% (inactive) in experiment [5], 105% in experiment [5] (setting [6]) and 114% in experiment [5] (setting [7]).
On to `COc1ccc(N2C(=O)C(Cl)=C(NCc3ccccc3)C2=O)cc1`, for which the GFP response vs DMSO is 96.5% (inactive) in experiment [1], 93% in experiment [1] (setting [6]), 95.9% in experiment [1] (setting [7]) and 99.3% (inactive) in experiment [3]. For the same compound, the values for the GFP response relative to DMSO in experiment [2], in experiment [2] (setting [8]) and in experiment [2] (setting [9]) were 111% (inactive), 111% and 112%, respectively. In addition, the GFP response, % of DMSO is 95.9% (inactive) in experiment [4], 91.7% (inactive) in experiment [5], 92.3% in experiment [5] (setting [6]) and 90.4% in experiment [5] (setting [7]).
For `Cc1ccccc1C(=O)Nc1cccc(C#N)c1`, the GFP response vs DMSO in experiment [1] is 95.6% (inactive); in experiment [1] (setting [6]), 96.7%; in experiment [1] (setting [7]) it was 94.2%; in experiment [3] it was 108% (inactive). The GFP response relative to DMSO in experiment [2] is 97.7% (inactive); in experiment [2] (setting [8]), 99%; in experiment [2] (setting [9]), 97.4%. Moreover, the GFP response, % of DMSO was 99.8% (inactive) in experiment [4], 97.2% (inactive) in experiment [5], 99.3% in experiment [5] (setting [6]) and 97.1% in experiment [5] (setting [7]).
Regarding `O=C1c2ccsc2SCCN1Cc1ccccc1Cl`, the GFP response vs DMSO was 94.2% (inactive) in experiment [1], 92% in experiment [1] (setting [6]), 95.7% in experiment [1] (setting [7]) and 90.5% (inactive) in experiment [3]. Moreover, the GFP response relative to DMSO in experiment [2] is 111% (inactive); in experiment [2] (setting [8]), 102%; in experiment [2] (setting [9]) it was 114%. Further, the GFP response, % of DMSO is 97.5% (inactive) in experiment [4], 93% (inactive) in experiment [5], 93.8% in experiment [5] (setting [6]) and 90.7% in experiment [5] (setting [7]).
For the compound `CCOC(=O)c1ccc2nc(Nc3nc4ccc(F)cc4s3)sc2c1`, the GFP response vs DMSO in experiment [1] is 99.6% (inactive); in experiment [1] (setting [6]), 98.1%; in experiment [1] (setting [7]) it was 99.3%; in experiment [3] it was 101% (inactive). Further, the GFP response relative to DMSO in experiment [2] was 101% (inactive); in experiment [2] (setting [8]), 97.5%; in experiment [2] (setting [9]) it was 102%. Besides, the GFP response, % of DMSO in experiment [4] was 105% (inactive); in experiment [5], 103% (inactive); in experiment [5] (setting [6]), 103%; in experiment [5] (setting [7]) it was 103%.
